Measured values from article PMC6988732 (The Biochemical journal, 2013).

What was measured:
Format in all cases: cell-based
GFP–PKCθ T243A = GFP–PKCθ T243A (Mus musculus, UniProt Q02111, T243A); assay: Confocal translocation in living LNCaP cells
In short: (§1)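 Mouse full-length PKCθ (wild-type or C1B point mutant) carrying a C-terminal EGFP tag via a GGNSGG spacer, transfected into LNCaP prostate cancer cells. Living cells were exposed to PMA and imaged by confocal microscopy over a time course. Membrane/cytoplasm intensity ratios were quantified from the images; means ± S.E.M., with images typical of three to four independent experiments.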

full-length PKCθ W253G = full-length PKCθ W253G (Mus musculus, UniProt Q02111, W253G); assay: Membrane translocation in HEK-293 cells; conditions: 50 nM PMA, 2 h
Chain of full-length PKCθ W253G (Q02111 whole entry W253G): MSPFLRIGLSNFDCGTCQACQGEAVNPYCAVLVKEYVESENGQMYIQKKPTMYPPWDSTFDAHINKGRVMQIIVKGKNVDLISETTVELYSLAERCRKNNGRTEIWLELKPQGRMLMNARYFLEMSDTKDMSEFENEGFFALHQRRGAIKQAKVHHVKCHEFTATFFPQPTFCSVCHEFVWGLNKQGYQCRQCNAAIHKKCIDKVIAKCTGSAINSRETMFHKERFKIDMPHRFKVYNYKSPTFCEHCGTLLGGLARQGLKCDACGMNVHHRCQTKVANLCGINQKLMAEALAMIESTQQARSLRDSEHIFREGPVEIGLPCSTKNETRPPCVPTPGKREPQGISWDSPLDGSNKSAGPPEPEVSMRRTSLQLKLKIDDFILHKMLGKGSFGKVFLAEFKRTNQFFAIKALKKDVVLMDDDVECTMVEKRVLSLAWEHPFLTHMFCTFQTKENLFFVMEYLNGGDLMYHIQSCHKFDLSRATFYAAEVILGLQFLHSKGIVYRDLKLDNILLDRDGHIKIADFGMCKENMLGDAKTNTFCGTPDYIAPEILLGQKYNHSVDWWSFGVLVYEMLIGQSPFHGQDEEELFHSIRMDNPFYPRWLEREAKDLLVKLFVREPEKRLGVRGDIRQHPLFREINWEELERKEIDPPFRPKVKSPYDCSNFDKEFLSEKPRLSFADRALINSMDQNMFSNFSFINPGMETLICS

GFP–PKCθ W253G = GFP–PKCθ W253G (Mus musculus, UniProt Q02111, W253G); assay: Confocal translocation in living LNCaP cells
Chain of GFP–PKCθ W253G (Q02111 whole entry W253G): as above
In short: as §1

GFP–PKCθ Q258G = GFP–PKCθ Q258G (Mus musculus, UniProt Q02111, Q258G); assay: Confocal translocation in living LNCaP cells
Chain of GFP–PKCθ Q258G (Q02111 whole entry Q258G): as the sequence (Q02111 whole entry W253G) above, with G253W, Q258G counted along it
In short: as §1

full-length PKCθ T243A = full-length PKCθ T243A (Mus musculus, UniProt Q02111, T243A); assay: Membrane translocation in HEK-293 cells; conditions: 50 nM PMA, 2 h
Chain of full-length PKCθ T243A (Q02111 whole entry T243A): as the sequence (Q02111 whole entry W253G) above, with T243A, G253W counted along it

full-length PKCθ L255G = full-length PKCθ L255G (Mus musculus, UniProt Q02111, L255G); assay: Membrane translocation in HEK-293 cells; conditions: 50 nM PMA, 2 h
Chain of full-length PKCθ L255G (Q02111 whole entry L255G): as the sequence (Q02111 whole entry W253G) above, with G253W, L255G counted along it

full-length PKCθ Y239A = full-length PKCθ Y239A (Mus musculus, UniProt Q02111, Y239A); assay: Membrane translocation in HEK-293 cells; conditions: 50 nM PMA, 2 h
Chain of full-length PKCθ Y239A (Q02111 whole entry Y239A): as the sequence (Q02111 whole entry W253G) above, with Y239A, G253W counted along it

full-length PKCθ Q258G = full-length PKCθ Q258G (Mus musculus, UniProt Q02111, Q258G); assay: Membrane translocation in HEK-293 cells; conditions: 50 nM PMA, 2 h
Chain of full-length PKCθ Q258G (Q02111 whole entry Q258G): as the sequence (Q02111 whole entry W253G) above, with G253W, Q258G counted along it

GFP–PKCθ wild-type = GFP–PKCθ wild-type (Mus musculus, UniProt Q02111); assay: Confocal translocation in living LNCaP cells
Chain of GFP–PKCθ wild-type (Q02111 whole entry): as the sequence (Q02111 whole entry W253G) above, with G253W counted along it
In short: as §1

GFP–PKCθ Y239A = GFP–PKCθ Y239A (Mus musculus, UniProt Q02111, Y239A); assay: Confocal translocation in living LNCaP cells
Chain of GFP–PKCθ Y239A (Q02111 whole entry Y239A): as the sequence (Q02111 whole entry W253G) above, with Y239A, G253W counted along it
In short: as §1

GFP–PKCθ L255G = GFP–PKCθ L255G (Mus musculus, UniProt Q02111, L255G); assay: Confocal translocation in living LNCaP cells
Chain of GFP–PKCθ L255G (Q02111 whole entry L255G): as the sequence (Q02111 whole entry W253G) above, with G253W, L255G counted along it
In short: as §1

[1] = 100 nM PMA (second block, r6-r8), 5 min
[2] = 100 nM PMA (second block, r6-r8), 10 min
[3] = 100 nM PMA (second block, r6-r8), 20 min
[4] = 100 nM PMA as printed (first block, r3-r5), 5 min
[5] = 100 nM PMA as printed (first block, r3-r5), 10 min
[6] = 100 nM PMA as printed (first block, r3-r5), 20 min

Chain of GFP–PKCθ T243A (Q02111 whole entry T243A): as the sequence (Q02111 whole entry W253G) above, with T243A, G253W counted along it

For `CCCCCCCCCCCCCC(=O)O[C@@H]1[C@@H](C)[C@@]2(O)[C@@H](C=C(CO)C[C@]3(O)C(=O)C(C)=C[C@@H]23)[C@@H]2C(C)(C)[C@]12OC(C)=O` [PMA], the “Membrane/cytoplasmic intensity ratio, PKCθ T243A” value (GFP–PKCθ T243A; 10 nM PMA, 5 min) was 1.0 ± 0.0, the “Membrane/cytoplasmic intensity ratio, PKCθ T243A” value (GFP–PKCθ T243A; 10 nM PMA, 10 min) was 1.3 ± 0.2 and the “Membrane/cytoplasmic intensity ratio, PKCθ T243A” value (GFP–PKCθ T243A; 10 nM PMA, 20 min) was 1.7 ± 0.1. For the same compound, the “time by which translocation was largely complete” value (GFP–PKCθ T243A; 100 nM PMA) was no more than 5 min, the “Membrane/cytoplasmic intensity ratio, PKCθ T243A” value (GFP–PKCθ T243A; [1]) was 3.6 ± 1.1 and the “Membrane/cytoplasmic intensity ratio, PKCθ T243A” value (GFP–PKCθ T243A; [2]) was 3.7 ± 0.8. The “Membrane/cytoplasmic intensity ratio, PKCθ T243A” value (GFP–PKCθ T243A; [3]) was 3.1 ± 0.6, the “Membrane/cytoplasmic intensity ratio, PKCθ T243A” value (GFP–PKCθ T243A; [4]) was 10.3 ± 1.9 and the “Membrane/cytoplasmic intensity ratio, PKCθ T243A” value (GFP–PKCθ T243A; [5]) was 9.9 ± 1.5. For the same compound, the “Membrane/cytoplasmic intensity ratio, PKCθ T243A” value (GFP–PKCθ T243A; [6]) was 7.4 ± 1.5, the “reduction in membrane translocation compared with the wild-type” value (shortened to “reduction in membrane translocation”) (full-length PKCθ W253G) was 14.8% and the “Membrane/cytoplasmic intensity ratio, PKCθ W253G” value (GFP–PKCθ W253G; 10 nM PMA, 5 min) was 1.0 ± 0.1. The “Membrane/cytoplasmic intensity ratio, PKCθ W253G” value (GFP–PKCθ W253G; 10 nM PMA, 10 min) was 1.1 ± 0.1, the “Membrane/cytoplasmic intensity ratio, PKCθ W253G” value (GFP–PKCθ W253G; 10 nM PMA, 20 min) was 1.2 ± 0.2 and the “Membrane/cytoplasmic intensity ratio, PKCθ W253G” value (GFP–PKCθ W253G; [1]) was 1.9 ± 0.4. For the same compound, the “Membrane/cytoplasmic intensity ratio, PKCθ W253G” value (GFP–PKCθ W253G; [2]) was 3.0 ± 0.7, the “Membrane/cytoplasmic intensity ratio, PKCθ W253G” value (GFP–PKCθ W253G; [3]) was 2.6 ± 0.6 and the “Membrane/cytoplasmic intensity ratio, PKCθ W253G” value (GFP–PKCθ W253G; [4]) was 11.4 ± 3.6. For the same compound, the “Membrane/cytoplasmic intensity ratio, PKCθ W253G” value (GFP–PKCθ W253G; [5]) was 12.7 ± 3.9, the “Membrane/cytoplasmic intensity ratio, PKCθ W253G” value (GFP–PKCθ W253G; [6]) was 13.2 ± 5.0 and the “Membrane/cytoplasmic intensity ratio, PKCθ Q258G” value (GFP–PKCθ Q258G; 10 nM PMA, 5 min) was 1.2 ± 0.1. For the same compound, the “Membrane/cytoplasmic intensity ratio, PKCθ Q258G” value (GFP–PKCθ Q258G; 10 nM PMA, 10 min) was 1.1 ± 0.1, the “Membrane/cytoplasmic intensity ratio, PKCθ Q258G” value (GFP–PKCθ Q258G; 10 nM PMA, 20 min) was 1.1 ± 0.0 and the “Membrane/cytoplasmic intensity ratio, PKCθ Q258G” value (GFP–PKCθ Q258G; [1]) was 1.0 ± 0.0. For the same compound, the “Membrane/cytoplasmic intensity ratio, PKCθ Q258G” value (GFP–PKCθ Q258G; [2]) was 1.1 ± 0.0, the “Membrane/cytoplasmic intensity ratio, PKCθ Q258G” value (GFP–PKCθ Q258G; [3]) was 1.1 ± 0.0 and the “Membrane/cytoplasmic intensity ratio, PKCθ Q258G” value (GFP–PKCθ Q258G; [4]) was 1.2 ± 0.1. For the same compound, the “Membrane/cytoplasmic intensity ratio, PKCθ Q258G” value (GFP–PKCθ Q258G; [5]) was 2.0 ± 0.3, the “Membrane/cytoplasmic intensity ratio, PKCθ Q258G” value (GFP–PKCθ Q258G; [6]) was 2.1 ± 0.4 and the “plasma membrane translocation response” value (GFP–PKCθ Q258G; 100 nM PMA, by 20 min) was “little response”. The “plasma membrane translocation response” value (GFP–PKCθ Q258G; 1000 nM PMA, later times) was “partial translocation”, the “reduction in membrane translocation” value (full-length PKCθ T243A) was 12.5% and the “reduction in membrane translocation” value (full-length PKCθ L255G) was 19.4%. For the same compound, the “reduction in membrane translocation” value (full-length PKCθ Y239A) was 17.1%, the “reduction in membrane translocation” value (full-length PKCθ Q258G) was 21.6% and the “Membrane/cytoplasmic intensity ratio, PKCθ WT” value (GFP–PKCθ wild-type; 10 nM PMA, 5 min) was 1.0 ± 0.1. The “Membrane/cytoplasmic intensity ratio, PKCθ WT” value (GFP–PKCθ wild-type; 10 nM PMA, 10 min) was 1.0 ± 0.1, the “Membrane/cytoplasmic intensity ratio, PKCθ WT” value (GFP–PKCθ wild-type; 10 nM PMA, 20 min) was 1.2 ± 0.4 and the “time to marked translocation to the plasma membrane” value (GFP–PKCθ wild-type; 100 nM PMA) was no more than 2 min. For the same compound, the “Membrane/cytoplasmic intensity ratio, PKCθ WT” value (GFP–PKCθ wild-type; [1]) was 8.1 ± 1.2, the “Membrane/cytoplasmic intensity ratio, PKCθ WT” value (GFP–PKCθ wild-type; [2]) was 6.5 ± 0.7 and the “Membrane/cytoplasmic intensity ratio, PKCθ WT” value (GFP–PKCθ wild-type; [3]) was 5.4 ± 0.5. For the same compound, the “Membrane/cytoplasmic intensity ratio, PKCθ WT” value (GFP–PKCθ wild-type; [4]) was 14.5 ± 2.2, the “Membrane/cytoplasmic intensity ratio, PKCθ WT” value (GFP–PKCθ wild-type; [5]) was 11.3 ± 2.1 and the “Membrane/cytoplasmic intensity ratio, PKCθ WT” value (GFP–PKCθ wild-type; [6]) was 12.1 ± 2.2. The “Membrane/cytoplasmic intensity ratio, PKCθ Y239A” value (GFP–PKCθ Y239A; 10 nM PMA, 5 min) was 1.1 ± 0.0, the “Membrane/cytoplasmic intensity ratio, PKCθ Y239A” value (GFP–PKCθ Y239A; 10 nM PMA, 10 min) was 1.1 ± 0.1 and the “Membrane/cytoplasmic intensity ratio, PKCθ Y239A” value (GFP–PKCθ Y239A; 10 nM PMA, 20 min) was 1.0 ± 0.0. The “Membrane/cytoplasmic intensity ratio, PKCθ Y239A” value (GFP–PKCθ Y239A; [1]) was 1.7 ± 0.4, the “Membrane/cytoplasmic intensity ratio, PKCθ Y239A” value (GFP–PKCθ Y239A; [2]) was 2.3 ± 0.8 and the “Membrane/cytoplasmic intensity ratio, PKCθ Y239A” value (GFP–PKCθ Y239A; [3]) was 2.3 ± 0.5. The “Membrane/cytoplasmic intensity ratio, PKCθ Y239A” value (GFP–PKCθ Y239A; [4]) was 3.8 ± 1.8, the “Membrane/cytoplasmic intensity ratio, PKCθ Y239A” value (GFP–PKCθ Y239A; [5]) was 4.2 ± 1.6 and the “Membrane/cytoplasmic intensity ratio, PKCθ Y239A” value (GFP–PKCθ Y239A; [6]) was 5 ± 0.4. The “Membrane/cytoplasmic intensity ratio, PKCθ L255G” value (GFP–PKCθ L255G; 10 nM PMA, 5 min) was 1.1 ± 0.1, the “Membrane/cytoplasmic intensity ratio, PKCθ L255G” value (GFP–PKCθ L255G; 10 nM PMA, 10 min) was 1.1 ± 0.1 and the “Membrane/cytoplasmic intensity ratio, PKCθ L255G” value (GFP–PKCθ L255G; 10 nM PMA, 20 min) was 1.1 ± 0.0. The “Membrane/cytoplasmic intensity ratio, PKCθ L255G” value (GFP–PKCθ L255G; [1]) was 1.3 ± 0.1, the “Membrane/cytoplasmic intensity ratio, PKCθ L255G” value (GFP–PKCθ L255G; [2]) was 1.6 ± 0.2 and the “Membrane/cytoplasmic intensity ratio, PKCθ L255G” value (GFP–PKCθ L255G; [3]) was 2.3 ± 0.4. For the same compound, the “Membrane/cytoplasmic intensity ratio, PKCθ L255G” value (GFP–PKCθ L255G; [4]) was 4.8 ± 1.5, the “Membrane/cytoplasmic intensity ratio, PKCθ L255G” value (GFP–PKCθ L255G; [5]) was 6.0 ± 1.2 and the “Membrane/cytoplasmic intensity ratio, PKCθ L255G” value (GFP–PKCθ L255G; [6]) was 7.2 ± 1.9.
